In ChEMBL document CHEMBL4118110, “The identification of inhibitory compounds of Rickettsia prowazekii methionine aminopeptidase for antibacterial applications” (Bioorg Med Chem Lett, 2018):

Key:
[1] = (§1) Inhibition of Rickettsia prowazekii N-terminal His6-tagged methionine aminopeptidase 1 expressed in Escherichia coli DLB3 Rosetta cells at 10 uM using Met-AMC as substrate preincubated for 1 hr followed by 30 mins incubation after substrate addition measured after 90 mins in presence of MnCl2 by fluorescence assay relative to control
In short: (§2)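 Recombinant R. prowazekii MetAP with Mn(II) as the metal cofactor. Met-AMC substrate; release of free AMC is followed by fluorescence (excitation 360 nm, emission 460 nm). Activity is the slope of fluorescence versus time, compared with an uninhibited control.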

[2] = as §1, with “cells” for “cells at 10 uM”, “assay” for “assay relative to control”; in short: as §2
[3] = Solubility of the compound; assay type: physicochemical

| Structure (SMILES) | inhibition [1] [%] | IC50 [2] [µM] | solubility [3] |
| --- | --- | --- | --- |
| O=C(O)c1cc2ccc(F)cc2oc1=O | 23 to 78 | 8.3 |  |
| CCCCn1cnc2sc(C(=O)O)c(C)c2c1=O | 46 to 54 | 3.1 |  |
| COc1ccc2c(C)c(C(=O)O)[nH]c2c1 | 28 to 80 | 3.7 |  |
| C=CCNC(=O)c1cc(-c2ccccn2)nc2ccccc12 |  |  | Insoluble |
| Cc1n[nH]c(SCC(=O)c2cccc([N+](=O)[O-])c2)n1 |  | 1.2 |  |
| Nc1nnc(SCc2cccc3ccccc23)[nH]1 | 74 to 83 | 5 |  |
| CNS(=O)(=O)c1ccc(C(=O)O)o1 | 43 to 91 | 0.27 |  |
| Cc1csc(-c2ccccn2)n1 | 85 to 89 | 1.1 |  |
| NCc1nnnn1-c1cccc(Br)c1 |  |  | Insoluble |
| Cc1ccc(C(=O)CSc2nnc(C)[nH]2)c(C)c1 | 54 to 68 | 0.4 |  |
| CCCNC(=O)c1cc(-c2ccccn2)nc2ccccc12 |  |  | Insoluble |
| Cc1ccc(N2C(=O)CC(Sc3nc[nH]n3)C2=O)cc1 (centres undefined) | 40 to 56 |  |  |
| O=C(O)c1ccc(S(=O)(=O)N2CCOCC2)o1 | 8 to 67 |  |  |
| CC(=O)Nc1ccc(C(=O)CSc2nnc(N)[nH]2)cc1 | 89 | 10 |  |
| CCCCCCSc1nnc(N)[nH]1 | 1 to 3 |  |  |
| O=C(O)c1ccc(S(=O)(=O)c2ccccc2)o1 | 18 to 49 |  |  |
| COc1ccccc1-c1cc(C(=O)O)no1 | 33 to 48 |  |  |
| COCCn1cnc2sc(C(=O)O)c(C)c2c1=O | 20 to 24 |  |  |
| CCc1n[nH]c(SCC(=O)c2ccc(C)c(C)c2)n1 | 5 to 38 |  |  |
| Nc1n[nH]c(SCCOc2ccccc2)n1 | 28 to 29 |  |  |
| O=C(O)c1ccc(-c2ccc(Cl)c(Cl)c2)o1 | 46 to 51 |  |  |
| COc1ccccc1NC(=O)CSc1nc[nH]n1 | 19 to 52 |  |  |
| Nc1nnc(SCCC(=O)OC2CCCCC2)[nH]1 |  | 9.4 |  |
| O=C(O)c1c(-c2ccccc2)c(-c2ccccc2)n[nH]c1=O | 33 to 71 |  |  |

| Structure (SMILES) | inhibition [1] [%] | IC50 [2] [µM] | solubility [3] |
| --- | --- | --- | --- |
| Cc1cc(C)nc(SCc2ccc(C(=O)O)o2)n1 | 9 to 11 |  |  |
| Nc1ccc(C(=O)c2ccccc2)cc1N | 10 to 39 |  |  |
| CCc1nnc(SCC(=O)c2ccc([N+](=O)[O-])cc2)[nH]1 | 75 to 81 |  |  |
| CC(C)OC(=O)c1ccc(CSc2nnc(N)[nH]2)cc1 | 59 to 66 |  |  |
| Cc1ccc(SCc2ccc(C(=O)O)o2)cc1 | 4 to 9 |  |  |
| COC(=O)c1ccc(CSc2nnc(N)[nH]2)cc1 | 36 to 46 |  |  |
| Nc1n[nH]c(SCc2ccccc2Cl)n1 | 24 to 34 |  |  |
| O=C(O)c1cscn1 | 35 to 41 |  |  |
| Oc1ccccc1-c1nncn1-c1ccccc1 | 14 to 46 |  |  |
| Cc1cc(C)c(C(=O)O)c(O)n1 | 44 to 52 |  |  |
| Nc1nnc(SCCc2ccccc2)[nH]1 | 14 to 42 |  |  |
| O=C(NCc1ccco1)c1ccc2nc(O)c(O)nc2c1 | 35 to 39 |  |  |
| Cc1c(C(=O)O)sc2nc(CN(C)C)[nH]c(=O)c12 | 20 to 25 |  |  |
| O=C(O)c1ccc(C2=NCc3ccccc3N2)o1 | 7 to 63 |  |  |
| Nc1n[nH]c(SCC(=O)c2ccc([N+](=O)[O-])cc2)n1 | 19 to 53 |  |  |
| COc1cccc(C(=O)Nc2ccsc2C(=O)O)c1 | 1 to 32 |  |  |
| Cc1nc2ccccc2n1Cc1ccc(C(=O)O)o1 | 10 to 21 |  |  |
| O=C(O)c1cc(-c2ccc(Cl)cc2)n[nH]1 |  |  | Insoluble |
| O=C(O)c1cc(-c2ccccc2)on1 | 80 to 82 | 1.4 |  |
| Cc1ccc(-c2noc(-c3ccccc3N)n2)cc1 | 2 to 52 |  |  |
| Cc1ccc2nc(-c3ccccn3)cc(C(=O)O)c2c1 | 28 |  |  |
| CC(C)c1ccc(CSc2nnc(N)[nH]2)cc1 | 48 to 90 |  |  |
| Nc1nnc(SCC(=O)Nc2ccc(Cl)cc2)[nH]1 | 19 to 38 |  |  |
| Cc1ccc(-c2ccc(C(=O)O)s2)cc1 | 4 to 18 |  |  |

| Structure (SMILES) | inhibition [1] [%] | IC50 [2] [µM] | solubility [3] |
| --- | --- | --- | --- |
| C1CCc2nnc(-c3nnc4n3CCCCC4)n2CC1 | 1 to 60 |  |  |
| CCN1CCN(Cc2ccc(O)c3ncccc23)CC1 | 20 to 39 |  |  |
| O=C(O)c1cc(=O)c2ccccc2[nH]1 | 7 to 59 |  |  |
| C=CCn1cnc2sc(C(=O)O)c(C)c2c1=O | 8 to 20 |  |  |
| C#CCSc1nc2sc(C(=O)O)c(C)c2c(=O)[nH]1 | 9 to 58 |  |  |
| COC(=O)c1ccc(CSc2nc[nH]n2)o1 | 30 to 59 |  |  |
| Cc1ccc(C(=O)CSc2nnc(N)[nH]2)cc1 | 17 to 52 |  |  |
| c1ccn2c(C3CCCNC3)nnc2c1 (centres undefined) | 2 to 47 |  |  |
| O=C(O)c1cnccn1 | 42 to 45 |  |  |
| Cc1ccc(S(=O)(=O)Cc2ccc(C(=O)O)o2)cc1 | 12 to 25 |  |  |
| COc1ccc(O)c(C2=NNC(c3ccc(F)cc3)C2)c1 (centres undefined) | 26 to 48 |  |  |
| Cc1cc(O)c2c(c1Cl)C(=O)C=CC2=O | 31 to 66 |  |  |
| COc1ccccc1OCc1ccc(C(=O)O)o1 | 6 to 17 |  |  |
| Nc1n[nH]c(SCc2c(Cl)cccc2Cl)n1 | 5 to 17 |  |  |
| O=C1C(Cl)=C(N2CCCCC2)C(=O)c2ccccc21 | 12 to 46 |  |  |
| O=C(CSc1nnc(-c2ccco2)[nH]1)N1CCCCC1 | 1 to 48 |  |  |
| O=C(O)c1ccc(-c2cc(Cl)ccc2Cl)s1 | 1 to 80 |  |  |
| CCc1n[nH]c(SCc2ccc([N+](=O)[O-])cc2)n1 | 1 to 27 |  |  |
| O=C(O)c1cc(C2CC2)on1 | 28 to 30 |  |  |
| O=C(Nc1ccccc1)C(=O)Nc1ccccc1 | 2 to 39 |  |  |
| Nc1[nH]n(-c2ccccc2)c(=O)c1C1=NCCCCC1 | 2 to 35 |  |  |
| O=C(CSc1nnc[nH]1)Nc1ccccc1 | 2 to 60 |  |  |
| CC(Sc1nnc(N)[nH]1)C(=O)OCc1ccccc1 (centres undefined) | 37 to 54 |  |  |
| Nc1n[nH]c(SCCN2C(=O)c3ccccc3C2=O)n1 | 45 to 50 |  |  |

| Structure (SMILES) | inhibition [1] [%] | IC50 [2] [µM] | solubility [3] |
| --- | --- | --- | --- |
| O=C(O)C(Sc1nnc[nH]1)c1ccccc1 (centres undefined) | 3 to 41 |  |  |
| Cc1c(C(=O)O)sc2ncn(C)c(=O)c12 | 9 to 47 |  |  |
| CCc1ccc(NC(=O)CSc2nnc[nH]2)cc1 | 18 to 60 |  |  |
| NNC(=O)c1ccc(-c2ccc(Cl)cc2)o1 | 10 to 41 |  |  |
| NC(=O)CSc1nnc(-c2ccccc2)[nH]1 | 22 to 45 |  |  |
| Nc1ccncc1-c1ccc(C(=O)O)s1 | 12 to 58 |  |  |
| CC(C)CC(N)c1nnc2ccccn12 (centres undefined) | 22 to 61 |  |  |
| O=C(O)c1ccc(COc2ccccc2F)o1 | 5 to 46 |  |  |
| Cc1c(C(=O)O)sc2ncn(C(C)C)c(=O)c12 | 5 to 19 |  |  |
| CCOC(=O)CSc1nnc(CC)[nH]1 | 6 to 22 |  |  |
| Sc1nnc(-c2ccc(Br)cc2)[nH]1 | 33 to 61 |  |  |
| O=c1cc(CN2CCCCCC2)occ1O | 32 to 44 |  |  |
| c1ccc(CSc2n[nH]c(-c3ccco3)n2)cc1 | 13 to 16 |  |  |
| NNC(=O)COc1cccc(Br)c1 | 1 to 45 |  |  |
| Oc1ccc(Br)cc1-c1nnco1 | 1 to 14 |  |  |
| Cc1ccc2nc(-c3ccccn3)c(C(=O)O)cc2c1 | 1 to 13 |  |  |
| CC(C)OC(=O)CSc1nnc(N)[nH]1 | 23 to 38 |  |  |
| COCc1nc(=O)c2c(C)c(C(=O)O)sc2[nH]1 | 2 to 48 |  |  |
| Nc1n[nH]c(SCc2cccc(Br)c2)n1 | 55 to 64 |  |  |
| S=c1nc(-c2ccccn2)cc[nH]1 | 32 to 75 |  |  |
| O=C(O)c1ccc(-c2cc(Cl)ccc2Cl)o1 | 1 to 57 |  |  |
| NC(=O)c1nc(-c2ccccc2)oc1Cl | 4 to 59 |  |  |
| Cc1ccc(-n2nnc(C(=O)O)c2C)cc1C | 41 |  |  |
